Assay results: ChEMBL document CHEMBL2346583, “Synthesis of new fluorinated, 2-substituted 5-pyrrolidinylsulfonyl isatin derivatives as caspase-3 and caspase-7 inhibitors: nonradioactive counterparts of putative PET-compatible apoptosis imaging agents” (Bioorg Med Chem, 2013)

Key:
Caspase-7 = biological target: T1, Caspase-7 (Homo sapiens, UniProt P55210); assay: Inhibition of human recombinant caspase 7 assessed as decrease in AMC release using Ac-Asp-Glu-Val-Asp-AMC as substrate preincubated with enzyme for 10 mins prior to substrate addition measured after 10 mins by fluorescence microplate analysis
T1 sequence (P55210 whole entry): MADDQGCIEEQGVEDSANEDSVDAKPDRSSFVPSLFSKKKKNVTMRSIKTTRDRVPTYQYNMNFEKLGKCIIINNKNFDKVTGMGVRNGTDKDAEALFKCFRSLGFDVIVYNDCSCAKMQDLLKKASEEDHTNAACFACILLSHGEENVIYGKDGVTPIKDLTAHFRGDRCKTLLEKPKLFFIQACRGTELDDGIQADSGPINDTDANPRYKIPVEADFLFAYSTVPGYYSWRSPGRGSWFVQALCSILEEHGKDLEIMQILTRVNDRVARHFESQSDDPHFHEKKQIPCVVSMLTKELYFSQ
Method in brief: (§1)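 Recombinant human caspase at 0.5 units per assay (defined as 500 pmol substrate converted in 60 min), diluted in reaction buffer. Compounds in DMSO, tested at final concentrations from 500 µM down to 5 pM in tenfold steps. Enzyme and compound pre-incubated for 10 min at 37 °C. AMC peptide substrate then added to a final 10 µM and reacted for 10 min. IC50 obtained by nonlinear regression.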

Caspase-6 = biological target: T2, Caspase-6 (Homo sapiens, UniProt P55212); assay: Inhibition of human recombinant caspase 6 assessed as decrease in AMC release using Ac-Val-Glu-Ile-Asp-AMC as substrate preincubated with enzyme for 10 mins prior to substrate addition measured after 10 mins by fluorescence microplate analysis; method in brief: as §1
T2 sequence (P55212 whole entry): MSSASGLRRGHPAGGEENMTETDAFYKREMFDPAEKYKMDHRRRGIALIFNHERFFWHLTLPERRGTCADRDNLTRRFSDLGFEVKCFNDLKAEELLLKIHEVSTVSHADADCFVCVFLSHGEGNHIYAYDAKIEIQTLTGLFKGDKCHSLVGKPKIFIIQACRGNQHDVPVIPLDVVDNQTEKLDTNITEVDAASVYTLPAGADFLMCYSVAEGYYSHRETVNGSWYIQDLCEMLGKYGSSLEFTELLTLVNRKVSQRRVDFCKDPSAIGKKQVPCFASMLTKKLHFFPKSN

Caspase-3 = biological target: T3, Caspase-3 (Homo sapiens, UniProt P42574); assay: Inhibition of human recombinant caspase 3 assessed as decrease in AMC release using Ac-Asp-Glu-Val-Asp-AMC as substrate preincubated with enzyme for 10 mins prior to substrate addition measured after 10 mins by fluorescence microplate analysis; method in brief: as §1
T3 sequence (P42574 whole entry): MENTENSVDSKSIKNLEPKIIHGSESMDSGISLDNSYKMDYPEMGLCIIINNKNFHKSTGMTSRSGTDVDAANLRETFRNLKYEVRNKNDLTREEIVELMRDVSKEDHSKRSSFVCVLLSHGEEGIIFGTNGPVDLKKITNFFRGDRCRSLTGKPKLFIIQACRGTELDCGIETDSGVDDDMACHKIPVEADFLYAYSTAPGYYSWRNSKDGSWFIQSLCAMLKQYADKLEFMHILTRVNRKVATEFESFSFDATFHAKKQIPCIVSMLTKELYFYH

Caspase-1 = biological target: T4, Caspase-1 (Homo sapiens, UniProt P29466); assay: Inhibition of human recombinant caspase 1 assessed as decrease in AMC release using Ac-Tyr-Val-Ala-Asp-AMC as substrate preincubated with enzyme for 10 mins prior to substrate addition measured after 10 mins by fluorescence microplate analysis; method in brief: as §1
T4 sequence (P29466 whole entry): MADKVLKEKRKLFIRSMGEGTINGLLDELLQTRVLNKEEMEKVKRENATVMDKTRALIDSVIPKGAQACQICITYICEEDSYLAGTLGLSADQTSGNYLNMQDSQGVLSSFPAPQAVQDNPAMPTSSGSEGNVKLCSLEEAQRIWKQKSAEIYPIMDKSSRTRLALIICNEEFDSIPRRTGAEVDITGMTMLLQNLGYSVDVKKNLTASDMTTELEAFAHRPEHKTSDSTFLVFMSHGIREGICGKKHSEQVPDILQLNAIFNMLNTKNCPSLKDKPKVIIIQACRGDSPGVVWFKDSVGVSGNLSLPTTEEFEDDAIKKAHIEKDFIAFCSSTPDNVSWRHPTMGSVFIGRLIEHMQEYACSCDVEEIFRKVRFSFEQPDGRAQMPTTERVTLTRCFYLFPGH

Row | Compound | IC50 (Caspase-7) [µM] | IC50 (Caspase-6) [µM] | IC50 (Caspase-3) [µM] | IC50 (Caspase-1) [µM]
1 | O=C1C(=O)N(CCCCF)c2ccc(S(=O)(=O)N3CCC[C@H]3COCCF)cc21 | 0.00968 | > 500 | 0.0743 | 45.8
2 | CCCCN1C(=O)C(=O)c2cc(S(=O)(=O)N3CCC[C@H]3COCCF)ccc21 | 0.0396 | > 500 | 0.00479 | 24.7
3 | COCCCC1CCCN1S(=O)(=O)c1ccc2c(c1)C(=O)C(=O)N2 (racemic) | 0.125 | > 500 | 1.58 | 11.6
4 | CCOC[C@@H]1CCCN1S(=O)(=O)c1ccc2c(c1)C(=O)C(=O)N2 | 0.0132 | > 500 | 1.12 | > 500
5 | CCCCN1C(=O)C(=O)c2cc(S(=O)(=O)N3CCC[C@H]3CCOC)ccc21 | 0.0246 | > 500 | 0.0943 | 15.5
6 | CCOC[C@@H]1CCCN1S(=O)(=O)c1ccc2c(c1)C(=O)C(=O)N2CCCCF | 0.218 | > 500 | 0.365 | > 500
7 | CCCCN1C(=O)C(=O)c2cc(S(=O)(=O)N3CCCC3CCCOC)ccc21 (racemic) | 0.515 | > 500 | 0.17 | > 500
8 | O=C1Nc2ccc(S(=O)(=O)N3CCC[C@H]3COCCF)cc2C1=O | 1.33 | > 500 | 0.346 | 18.4
9 | O=C1C(=O)N(CCCCF)c2ccc(S(=O)(=O)N3CCC[C@H]3COCC(F)(F)F)cc21 | 0.265 | > 500 | 0.149 | 30.7
10 | CCCCN1C(=O)C(=O)c2cc(S(=O)(=O)N3CCC[C@H]3COCC(F)(F)F)ccc21 | 0.00747 | > 500 | 0.0468 | 25.9
11 | COCCCC1CCCN1S(=O)(=O)c1ccc2c(c1)C(=O)C(=O)N2CCCCF (racemic) | 0.0337 | > 500 | 0.184 | > 500
12 | O=C1Nc2ccc(S(=O)(=O)N3CCC[C@H]3COCC(F)(F)F)cc2C1=O | 1.42 | > 500 | 1.06 | 14.7
13 | COCC[C@@H]1CCCN1S(=O)(=O)c1ccc2c(c1)C(=O)C(=O)N2CCCCF | 0.0123 | 1.03 | 0.0923 | 7.34
14 | CCCCN1C(=O)C(=O)c2cc(S(=O)(=O)N3CCC[C@H]3COCC)ccc21 | 0.0646 | 2.61 | 0.0256 | 18.4
15 | COCC[C@@H]1CCCN1S(=O)(=O)c1ccc2c(c1)C(=O)C(=O)N2 | 0.54 | > 500 | 0.349 | 12.1
